From ChEMBL document CHEMBL1773010, “Cytotoxic and apoptosis-inducing activities of limonoids from the seeds of Azadirachta indica (neem)” (J Nat Prod, 2011)
Calls of active or inactive are those of the source. The calls are words filed in the database; no cut-off is given here.

Experiments:
HL-60 [1] = assay: Induction of apoptosis in human HL60 cells assessed as late apoptotic cells at 30 uM after 24 hrs using annexin-V FITC and PI staining by flow cytometry; assay type: functional
In short: (§1)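 HL60 cells (1 × 10^5) exposed to 30 μM final compound for 8 or 24 h. Cells were washed in annexin-binding buffer, stained with annexin V-FITC and PI for 10 min, and analyzed by flow cytometry (FL1 and FL2). Quadrants: early apoptotic annexin+/PI−, late apoptotic double positive, necrotic annexin−/PI+. Values are means of three experiments.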

HL-60 [2] = assay: Induction of apoptosis in human HL60 cells assessed as decrease in procaspase-9 level at 30 uM after 24 hrs by Western blot analysis; assay type: functional, cell-based
In short: (§2)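 HL60 cells (4 × 10^5) exposed to 30 μM final compound for 8 and 24 h, then lysed. Total protein was run on 15% SDS-PAGE and transferred to PVDF. Membranes were probed overnight at 4 °C with antibodies to caspase-3, cleaved caspase-3, caspase-8 and caspase-9, with β-actin as loading control.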

HL-60 [3] = assay: Induction of apoptosis in human HL60 cells assessed as increase in cleaved caspase-8 level at 30 uM after 24 hrs by Western blot analysis; assay type: functional, cell-based; in short: as §2
HL-60 [4] = assay: Induction of apoptosis in human HL60 cells assessed as decrease in procaspase-3 level at 30 uM after 24 hrs by Western blot analysis; assay type: functional, cell-based; in short: as §2
[5] = Cytotoxicity against human AZ-521 cells assessed as cell viability after 48 hrs by MTT assay; assay type: functional, cell-based; conditions: AZ-521, 48 h
In short: (§3)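 Cells seeded at 3 × 10^3 per well and exposed to compounds from 1 × 10^-4 to 1 × 10^-6 M for 48 h. MTT was then added for 3 h, formazan dissolved in 0.04 M HCl in 2-propanol, and absorbance read at 570 nm against 630 nm. IC50 is the concentration giving 50% growth inhibition, from triplicate assays.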

A549 = assay: Cytotoxicity against human A549 cells assessed as cell viability after 48 hrs by MTT assay; assay type: functional, cell-based; conditions: A549, 48 h; in short: as §3
HL-60 [6] = assay: Cytotoxicity against human HL60 cells assessed as cell viability after 48 hrs by MTT assay; assay type: functional, cell-based; conditions: HL-60, 48 h; in short: as §3
SK-BR-3 = assay: Cytotoxicity against human SK-BR-3 cells assessed as cell viability after 48 hrs by MTT assay; assay type: functional, cell-based; conditions: SK-BR-3, 48 h; in short: as §3
[7] = Cytotoxicity against human CRL1579 cells assessed as cell viability after 48 hrs by MTT assay; assay type: functional, cell-based; in short: as §3
[8] = Cytotoxicity against human RPMI 1788 cells assessed as cell viability after 48 hrs by MTT assay; assay type: cell-based; conditions: RPMI-1788, 48 h; in short: as §3
HL-60 [9] = assay: Induction of apoptosis in human HL60 cells assessed as decrease in procaspase-8 level at 30 uM after 24 hrs by Western blot analysis; assay type: functional, cell-based; in short: as §2
HL-60 [10] = assay: Induction of apoptosis in human HL60 cells assessed as viable cells at 30 uM after 24 hrs using annexin-V FITC and PI staining by flow cytometry; assay type: functional; conditions: HL-60, 24 h, read-out: Activity; in short: as §1
HL-60 [11] = assay: Induction of apoptosis in human HL60 cells assessed as non-viable cells at 30 uM after 24 hrs using annexin-V FITC and PI staining by flow cytometry; assay type: functional; in short: as §1
HL-60 [12] = assay: Induction of apoptosis in human HL60 cells assessed as early apoptotic cells at 30 uM after 24 hrs using annexin-V FITC and PI staining by flow cytometry; assay type: functional; in short: as §1
HL-60 [13] = assay: Induction of apoptosis in human HL60 cells assessed as viable cells at 30 uM after 8 hrs using annexin-V FITC and PI staining by flow cytometry; assay type: functional; conditions: HL-60, 8 h, read-out: Activity; in short: as §1
HL-60 [14] = assay: Induction of apoptosis in human HL60 cells assessed as non-viable cells at 30 uM after 8 hrs using annexin-V FITC and PI staining by flow cytometry; assay type: functional; in short: as §1
HL-60 [15] = assay: Induction of apoptosis in human HL60 cells assessed as late apoptotic cells at 30 uM after 8 hrs using annexin-V FITC and PI staining by flow cytometry; assay type: functional; in short: as §1
HL-60 [16] = assay: Selectivity index, ratio of IC50 for human RPMI 1788 cells to IC50 for human HL60 cells; assay type: functional
HL-60 [17] = assay: Induction of apoptosis in human HL60 cells assessed as early apoptotic cells at 30 uM after 8 hrs using annexin-V FITC and PI staining by flow cytometry; assay type: functional; in short: as §1
HL-60 [18] = assay: Induction of apoptosis in human HL60 cells assessed as increase in cleaved caspase-9 level at 30 uM after 24 hrs by Western blot analysis; assay type: functional, cell-based; in short: as §2
HL-60 [19] = assay: Induction of apoptosis in human HL60 cells assessed as increase in cleaved caspase-3 level at 30 uM after 24 hrs by Western blot analysis; assay type: functional, cell-based; in short: as §2

COC(=O)C[C@H]1[C@]2(C)C3=C(C)[C@H](c4ccoc4)C[C@H]3O[C@@H]2[C@@H]2OC[C@]3(C)C=CC(=O)[C@@]1(C)[C@@H]23
Activity (HL-60 [1]): 28.1% | Activity (HL-60 [2]): Active | Activity (HL-60 [3]): Active | Activity (HL-60 [4]): Active | IC50 [5]: 2.4 µM | IC50 (A549): 9.3 µM | IC50 (HL-60 [6]): 2.7 µM | IC50 (SK-BR-3): 1.7 µM | IC50 [7]: 14.2 µM | IC50 [8]: 2.7 µM | Activity (HL-60 [9]): Active | viability at 30 µM (HL-60 [10]): 49.8% | Activity (HL-60 [11]): 3.4% | Activity (HL-60 [12]): 18.7% | viability at 30 µM (HL-60 [13]): 73.7% | Activity (HL-60 [14]): 3.5% | Activity (HL-60 [15]): 11.8% | Ratio IC50 (HL-60 [16]): 1 | Activity (HL-60 [17]): 10.9% | Activity (HL-60 [18]): Active | Activity (HL-60 [19]): Active

CC1(C)C(=O)C=C[C@]2(C)[C@H]3CC[C@@]4(C)[C@H](c5ccoc5)OC(=O)[C@H]5O[C@]54[C@]3(C)[C@H](OC(=O)c3ccccc3)C[C@@H]12
Activity (HL-60 [1]): 45.7% | Activity (HL-60 [2]): Active | Activity (HL-60 [3]): Active | Activity (HL-60 [4]): Active | IC50 [5]: > 20 µM | IC50 (A549): > 20 µM | IC50 (HL-60 [6]): 2.9 µM | IC50 (SK-BR-3): > 20 µM | IC50 [7]: > 20 µM | IC50 [8]: 2 µM | Activity (HL-60 [9]): Active | viability at 30 µM (HL-60 [10]): 9.9% | Activity (HL-60 [11]): 3% | Activity (HL-60 [12]): 41.4% | viability at 30 µM (HL-60 [13]): 88.1% | Activity (HL-60 [14]): 0.7% | Activity (HL-60 [15]): 0.7% | Ratio IC50 (HL-60 [16]): 0.69 | Activity (HL-60 [17]): 10.5% | Activity (HL-60 [18]): Active | Activity (HL-60 [19]): Active

CC1(C)C(=O)C=C[C@]2(C)[C@H]3CC[C@@]4(C)[C@H](c5ccoc5)C(=O)[C@H]5O[C@]54[C@]3(C)[C@H](OC(=O)c3ccccc3)C[C@@H]12
Activity (HL-60 [1]): 15.5% | Activity (HL-60 [2]): Active | Activity (HL-60 [3]): Active | Activity (HL-60 [4]): Active | IC50 [5]: 8.4 µM | IC50 (A549): > 20 µM | IC50 (HL-60 [6]): 3.1 µM | IC50 (SK-BR-3): > 20 µM | IC50 [7]: > 20 µM | IC50 [8]: 16.1 µM | Activity (HL-60 [9]): Active | viability at 30 µM (HL-60 [10]): 28.2% | Activity (HL-60 [11]): 4.5% | Activity (HL-60 [12]): 51.8% | viability at 30 µM (HL-60 [13]): 56.9% | Activity (HL-60 [14]): 1.4% | Activity (HL-60 [15]): 3% | Ratio IC50 (HL-60 [16]): 5.19 | Activity (HL-60 [17]): 38.7% | Activity (HL-60 [18]): Active | Activity (HL-60 [19]): Active

CC=C(C)C(=O)O[C@H]1C[C@@H](OC(C)=O)[C@@]2(C(=O)OC)CO[C@H]3[C@H]4O[C@@H]5C6C[C@@H](O[C@@H]7OC=C[C@]67O)[C@]5(O)[C@@]4(C)[C@@H]4[C@@](OC)(C(=O)OC)OC[C@@]14[C@@H]32
IC50 [5]: > 20 µM | IC50 (A549): > 20 µM | IC50 (HL-60 [6]): > 20 µM | IC50 (SK-BR-3): > 20 µM | IC50 [7]: > 20 µM

CCC(C)C(=O)O[C@H]1C[C@@H](OC(C)=O)[C@@]2(C(=O)OC)CO[C@H]3[C@@H](O)[C@@](C)([C@]45O[C@@]4(C)C4CC5O[C@@H]5C[C@@H](OC)C[C@]45O)[C@@H]4[C@@H](C(=O)OC)OC[C@@]14[C@@H]32 (stereo partly drawn)
IC50 [5]: > 20 µM | IC50 (A549): > 20 µM | IC50 (HL-60 [6]): > 20 µM | IC50 (SK-BR-3): > 20 µM | IC50 [7]: > 20 µM
